The source made the active and inactive calls. The calls are words filed in the database; no cut-off is given here.
Experiments:
A-431 = assay: Cytotoxicity against human A431 cells over expressing EGFR assessed as reduction in cell viability after 72 hrs by sulforhodamine B assay; assay type: functional, cell-based; settings: A-431, 72 h
Method in brief: (§1)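 Cells seeded and grown 24 h, then exposed to 0.1% DMSO vehicle or 0.3125-20 μM compound for 72 h. Fixed with ice-cold 50% TCA (1 h, 4 °C), stained with 0.4% SRB 30 min at room temperature, dye solubilized in 10 mM tris base pH 10.5, OD read at 560 nm. Survival fraction = OD treated/OD vehicle; IC50 from triplicates of at least two independent experiments, mean ± SD.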

MDA-MB-361 [1] = assay: Cytotoxicity against human MDA-MB-361 cells over expressing HER2 assessed as reduction in cell viability after 72 hrs by sulforhodamine B assay; assay type: functional, cell-based; settings: MDA-MB-361, 72 h; method in brief: as §1
[2] = test system: Epidermal growth factor receptor (Homo sapiens), P00533 [T790M]; assay: Inhibition of EGF-induced EGFR T790M mutant phosphorylation in human NCI-H1975 cells at 2.5 to 10 uM pretreated for 2.5 hrs followed by EGF-stimulation and measured after 10 mins by Western blot analysis; assay type: cell-based
Method in brief: (§2)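 Serum-starved overnight NCI-H1975 cells preincubated 2.5 h with compound, then stimulated with 50 ng/ml EGF for 10 min. Lysed in HEPES buffer, protein quantified, 12% SDS-PAGE, nitrocellulose transfer, milk blocking, HRP secondary, chemiluminescent detection.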

[3] = target: T1, Receptor tyrosine-protein kinase erbB-2 (Homo sapiens, UniProt P04626); assay: Inhibition of recombinant human N-terminal GST-tagged HER2 (679 to 1255 residues) expressed in baculovirus infected Sf9 cells using Poly-(Glu, Tyr) as substrate measured after 45 minutes by Kinase-Glo luminescent assay
[4] = test system: Epidermal growth factor receptor (Homo sapiens), P00533 [T790M]; assay: Inhibition of EGF-induced EGFR T790M mutant in human NCI-H1975 cells assessed as reduction in ribosomal S6 phosphorylation at S235/236 residue at 2.5 to 10 uM pretreated for 2.5 hrs followed by EGF-stimulation and measured after 10 mins by Western blot analysis; assay type: cell-based; method in brief: as §2
[5] = test system: Epidermal growth factor receptor (Homo sapiens), P00533 [T790M]; assay: Inhibition of EGFR T790M mutant in human NCI-H1975 cells assessed as reduction in p70S6K phosphorylation at T389 residue after 72 hrs by Western blot analysis; assay type: cell-based
Method in brief: (§3)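 Unstimulated NCI-H1975 cells exposed to indicated concentrations for 72 h. Lysates in HEPES buffer run on 12% SDS-PAGE, blotted to nitrocellulose and probed for AKT/S6K/S6 signalling with chemiluminescent detection; β-actin loading control.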

[6] = target: T2, Epidermal growth factor receptor (Homo sapiens, UniProt P00533); assay: Inhibition of EGF-induced EGFR signalling in EGFR over-expressing human A431 cells assessed as reduction in ribosomal S6 phosphorylation at S235/236 residue at 2.5 to 10 uM pretreated for 3 hrs followed by EGF-stimulation and measured after 10 mins by Western blot analysis
Method in brief: (§4)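 Overnight serum-starved A431 cells given indicated concentrations for 3 h, then 50 ng/ml EGF for 10 min. HEPES-buffer lysates resolved on 12% SDS-PAGE, transferred to nitrocellulose, blocked in 5% milk/TBST, probed with primary and HRP secondary antibodies, chemiluminescence read-out.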

[7] = test system: Epidermal growth factor receptor (Homo sapiens), P00533 [T790M]; assay: Inhibition of EGFR T790M mutant in human NCI-H1975 cells assessed as reduction in ribosomal S6 phosphorylation at S235/236 residue after 72 hrs by Western blot analysis; assay type: cell-based; method in brief: as §3
[8] = test system: Epidermal growth factor receptor (Homo sapiens), P00533 [T790M]; assay: Inhibition of EGF-induced EGFR T790M mutant in human NCI-H1975 cells assessed as reduction in p70S6K phosphorylation at T389 residue at 2.5 to 10 uM pretreated for 2.5 hrs followed by EGF-stimulation and measured after 10 mins by Western blot analysis; assay type: cell-based; method in brief: as §2
SK-BR-3 = assay: Cytotoxicity against human SKBR3 cells over expressing HER2 assessed as reduction in cell viability after 72 hrs by sulforhodamine B assay; assay type: functional, cell-based; settings: SK-BR-3, 72 h; method in brief: as §1
NCI-H1975 [9] = assay: Induction of apoptosis in human NCI-H1975 cells harboring EGFR T790M mutant assessed as increase in necrotic cells at 2.5 to 10 uM after 72 hrs by Annexin-V-FITC/propidium iodide staining based flow cytometry; assay type: functional, cell-based
Method in brief: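 NCI-H1975 cells grown in RPMI-1640 with 2 mM L-glutamine and 10% FBS, exposed 72 h to indicated concentrations. Harvested, ethanol-fixed on ice, PI-stained overnight at 4 °C. Flow cytometry on 20 000 cells/sample gave percent live, early apoptotic and late apoptotic/necrotic cells.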

[10] = target: T2, Epidermal growth factor receptor; assay: Inhibition of EGF-induced EGFR phosphorylation at Y1068 residues in EGFR over-expressing human A431 cells pretreated for 3 hrs followed by EGF-stimulation and measured after 10 mins by Western blot analysis; method in brief: as §4
[11] = test system: Epidermal growth factor receptor (Homo sapiens), P00533 [T790M]; assay: Inhibition of EGFR T790M mutant in human NCI-H1975 cells assessed as reduction in AKT phosphorylation at S473 residue after 72 hrs by Western blot analysis; assay type: cell-based; method in brief: as §3
MDA-MB-361 [12] = assay: Induction of apoptosis in human MDA-MB-361 cells after 24 hrs by Annexin-V-FITC/propidium iodide staining based flow cytometry; assay type: functional, cell-based
[13] = test system: Epidermal growth factor receptor (Homo sapiens), P00533 [T790M]; assay: Inhibition of EGF-induced EGFR T790M mutant in human NCI-H1975 cells assessed as reduction in AKT phosphorylation at S473 residue at 2.5 to 10 uM pretreated for 2.5 hrs followed by EGF-stimulation and measured after 10 mins by Western blot analysis; assay type: cell-based; method in brief: as §2
[14] = target: T2, Epidermal growth factor receptor; assay: Inhibition of EGF-induced EGFR signalling in EGFR over-expressing human A431 cells assessed as reduction in p70S6K phosphorylation at T389 residue at 2.5 to 10 uM pretreated for 3 hrs followed by EGF-stimulation and measured after 10 mins by Western blot analysis; method in brief: as §4
NCI-H1975 [15] = assay: Cytotoxicity against human NCI-H1975 cells harboring EGFR T790M mutant assessed as reduction in cell viability after 72 hrs by sulforhodamine B assay; assay type: functional, cell-based; settings: NCI-H1975, 72 h; method in brief: as §1
[16] = target: T2, Epidermal growth factor receptor; assay: Inhibition of recombinant human C-terminal His-tagged/N-terminal GST-tagged EGFR (668 to 1210 residues) expressed in baculovirus infected Sf9 cells using Poly-(Glu, Tyr) as substrate measured after 45 minutes by Kinase-Glo luminescent assay
NCI-H1975 [17] = assay: Induction of apoptosis in human NCI-H1975 cells harboring EGFR T790M mutant assessed as increase in apoptotic cells at 2.5 to 10 uM after 72 hrs by Annexin-V-FITC/propidium iodide staining based flow cytometry; assay type: functional, cell-based
[18] = target: T2, Epidermal growth factor receptor; assay: Inhibition of EGF-induced EGFR signalling in EGFR over-expressing human A431 cells assessed as reduction in AKT phosphorylation at S473 residue at 2.5 to 10 uM pretreated for 3 hrs followed by EGF-stimulation and measured after 10 mins by Western blot analysis; method in brief: as §4
[19] = target: T2, Epidermal growth factor receptor; assay: Inhibition of EGF-induced EGFR signalling in EGFR over-expressing human A431 cells assessed as reduction in AKT phosphorylation at S473 residue at 5 to 20 uM pretreated for 3 hrs followed by EGF-stimulation and measured after 10 mins by Western blot analysis; method in brief: as §4
[20] = target: T2, Epidermal growth factor receptor; assay: Inhibition of EGF-induced EGFR signalling in EGFR over-expressing human A431 cells assessed as reduction in p70S6K phosphorylation at T389 residue at 5 to 20 uM pretreated for 3 hrs followed by EGF-stimulation and measured after 10 mins by Western blot analysis; method in brief: as §4
[21] = target: T2, Epidermal growth factor receptor; assay: Inhibition of EGF-induced EGFR signalling in EGFR over-expressing human A431 cells assessed as reduction in ribosomal S6 phosphorylation at S235/236 residue at 5 to 20 uM pretreated for 3 hrs followed by EGF-stimulation and measured after 10 mins by Western blot analysis; method in brief: as §4
[22] = target: T1, Receptor tyrosine-protein kinase erbB-2; assay: Inhibition of HER2 signalling in HER2 over-expressing human SKBR3 cells assessed as reduction in AKT phosphorylation at S473 residue at 2.5 to 10 uM after 72 hrs by Western blot analysis
Method in brief: (§5)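 SKBr3 cells (DMEM, 10% FBS) treated 72 h at indicated concentrations. HEPES-buffer lysates on 12% SDS-PAGE, nitrocellulose transfer, 5% milk/TBST block, immunoblotted for AKT/mTOR/S6 with HRP secondary and chemiluminescence; β-actin loading control.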

[23] = target: T1, Receptor tyrosine-protein kinase erbB-2; assay: Inhibition of HER2 signalling in HER2 over-expressing human SKBR3 cells assessed as reduction in S6 phosphorylation at S235/236 residue at 2.5 to 10 uM after 72 hrs by Western blot analysis; method in brief: as §5
[24] = target: T1, Receptor tyrosine-protein kinase erbB-2; assay: Inhibition of HER2 signalling in HER2 over-expressing human SKBR3 cells assessed as reduction in mTOR phosphorylation at S2448 residue at 2.5 to 10 uM after 72 hrs by Western blot analysis; method in brief: as §5

T2 sequence (P00533 whole entry): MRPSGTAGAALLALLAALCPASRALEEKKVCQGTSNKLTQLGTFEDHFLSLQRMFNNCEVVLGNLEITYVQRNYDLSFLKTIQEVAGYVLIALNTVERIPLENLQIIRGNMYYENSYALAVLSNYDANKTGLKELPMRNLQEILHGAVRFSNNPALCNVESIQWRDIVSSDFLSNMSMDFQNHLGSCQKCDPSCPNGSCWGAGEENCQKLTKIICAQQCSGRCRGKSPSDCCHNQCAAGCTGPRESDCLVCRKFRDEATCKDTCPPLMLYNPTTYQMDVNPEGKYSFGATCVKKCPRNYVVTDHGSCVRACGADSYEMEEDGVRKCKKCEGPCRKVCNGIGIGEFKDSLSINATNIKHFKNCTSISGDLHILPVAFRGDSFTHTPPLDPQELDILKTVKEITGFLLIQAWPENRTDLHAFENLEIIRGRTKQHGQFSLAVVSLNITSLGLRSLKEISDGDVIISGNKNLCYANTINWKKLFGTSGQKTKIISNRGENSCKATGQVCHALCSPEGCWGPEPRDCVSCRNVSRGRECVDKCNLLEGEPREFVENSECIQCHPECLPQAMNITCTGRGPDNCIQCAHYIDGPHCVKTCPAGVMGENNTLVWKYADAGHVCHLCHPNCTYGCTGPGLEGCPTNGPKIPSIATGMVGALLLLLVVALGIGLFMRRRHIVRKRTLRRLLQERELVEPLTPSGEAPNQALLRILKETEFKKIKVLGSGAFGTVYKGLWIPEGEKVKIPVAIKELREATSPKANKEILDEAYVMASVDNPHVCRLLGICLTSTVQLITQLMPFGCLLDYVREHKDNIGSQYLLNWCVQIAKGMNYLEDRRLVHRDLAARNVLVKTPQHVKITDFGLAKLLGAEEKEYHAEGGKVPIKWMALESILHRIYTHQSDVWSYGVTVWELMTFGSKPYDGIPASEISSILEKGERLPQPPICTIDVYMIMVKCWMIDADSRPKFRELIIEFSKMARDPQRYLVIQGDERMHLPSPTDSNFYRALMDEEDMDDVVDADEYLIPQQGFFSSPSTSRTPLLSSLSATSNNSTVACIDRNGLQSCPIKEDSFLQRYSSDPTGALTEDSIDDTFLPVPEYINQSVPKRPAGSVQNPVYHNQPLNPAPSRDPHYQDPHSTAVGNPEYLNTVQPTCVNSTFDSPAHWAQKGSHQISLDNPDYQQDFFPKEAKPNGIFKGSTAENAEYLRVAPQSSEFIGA
Chain of Epidermal growth factor receptor (Homo sapiens), P00533 [T790M] (P00533 whole entry T790M): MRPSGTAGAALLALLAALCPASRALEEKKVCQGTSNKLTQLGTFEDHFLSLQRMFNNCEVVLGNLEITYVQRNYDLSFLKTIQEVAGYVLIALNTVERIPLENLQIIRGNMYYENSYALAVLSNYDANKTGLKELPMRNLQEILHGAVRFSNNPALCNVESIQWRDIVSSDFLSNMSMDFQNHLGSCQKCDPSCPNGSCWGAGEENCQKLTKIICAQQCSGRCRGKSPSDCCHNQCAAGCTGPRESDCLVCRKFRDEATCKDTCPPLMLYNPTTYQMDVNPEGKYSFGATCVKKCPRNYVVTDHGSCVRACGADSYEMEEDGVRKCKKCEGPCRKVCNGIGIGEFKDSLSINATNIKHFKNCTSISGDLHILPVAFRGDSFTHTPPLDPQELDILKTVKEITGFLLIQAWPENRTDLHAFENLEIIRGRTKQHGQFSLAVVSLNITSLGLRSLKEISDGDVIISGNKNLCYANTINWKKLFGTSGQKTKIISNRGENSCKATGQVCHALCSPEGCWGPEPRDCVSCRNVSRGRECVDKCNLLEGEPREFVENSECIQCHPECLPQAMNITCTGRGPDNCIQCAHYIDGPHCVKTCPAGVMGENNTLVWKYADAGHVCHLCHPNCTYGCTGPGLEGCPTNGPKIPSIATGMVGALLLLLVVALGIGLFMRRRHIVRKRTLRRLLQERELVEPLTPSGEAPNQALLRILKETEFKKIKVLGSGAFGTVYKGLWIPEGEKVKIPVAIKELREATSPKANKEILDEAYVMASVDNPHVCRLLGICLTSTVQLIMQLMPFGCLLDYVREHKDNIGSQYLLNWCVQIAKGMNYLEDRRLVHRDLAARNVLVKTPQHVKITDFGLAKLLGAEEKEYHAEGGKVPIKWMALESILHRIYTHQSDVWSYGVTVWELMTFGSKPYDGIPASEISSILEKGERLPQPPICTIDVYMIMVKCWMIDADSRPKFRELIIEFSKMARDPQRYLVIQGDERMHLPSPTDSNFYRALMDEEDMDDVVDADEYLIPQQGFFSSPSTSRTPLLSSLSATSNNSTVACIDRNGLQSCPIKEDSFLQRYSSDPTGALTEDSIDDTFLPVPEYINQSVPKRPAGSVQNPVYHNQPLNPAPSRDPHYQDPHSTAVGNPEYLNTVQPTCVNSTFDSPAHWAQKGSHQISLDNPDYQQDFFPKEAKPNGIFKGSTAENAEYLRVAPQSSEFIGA
T1 sequence (P04626 whole entry, the tested form may be a part): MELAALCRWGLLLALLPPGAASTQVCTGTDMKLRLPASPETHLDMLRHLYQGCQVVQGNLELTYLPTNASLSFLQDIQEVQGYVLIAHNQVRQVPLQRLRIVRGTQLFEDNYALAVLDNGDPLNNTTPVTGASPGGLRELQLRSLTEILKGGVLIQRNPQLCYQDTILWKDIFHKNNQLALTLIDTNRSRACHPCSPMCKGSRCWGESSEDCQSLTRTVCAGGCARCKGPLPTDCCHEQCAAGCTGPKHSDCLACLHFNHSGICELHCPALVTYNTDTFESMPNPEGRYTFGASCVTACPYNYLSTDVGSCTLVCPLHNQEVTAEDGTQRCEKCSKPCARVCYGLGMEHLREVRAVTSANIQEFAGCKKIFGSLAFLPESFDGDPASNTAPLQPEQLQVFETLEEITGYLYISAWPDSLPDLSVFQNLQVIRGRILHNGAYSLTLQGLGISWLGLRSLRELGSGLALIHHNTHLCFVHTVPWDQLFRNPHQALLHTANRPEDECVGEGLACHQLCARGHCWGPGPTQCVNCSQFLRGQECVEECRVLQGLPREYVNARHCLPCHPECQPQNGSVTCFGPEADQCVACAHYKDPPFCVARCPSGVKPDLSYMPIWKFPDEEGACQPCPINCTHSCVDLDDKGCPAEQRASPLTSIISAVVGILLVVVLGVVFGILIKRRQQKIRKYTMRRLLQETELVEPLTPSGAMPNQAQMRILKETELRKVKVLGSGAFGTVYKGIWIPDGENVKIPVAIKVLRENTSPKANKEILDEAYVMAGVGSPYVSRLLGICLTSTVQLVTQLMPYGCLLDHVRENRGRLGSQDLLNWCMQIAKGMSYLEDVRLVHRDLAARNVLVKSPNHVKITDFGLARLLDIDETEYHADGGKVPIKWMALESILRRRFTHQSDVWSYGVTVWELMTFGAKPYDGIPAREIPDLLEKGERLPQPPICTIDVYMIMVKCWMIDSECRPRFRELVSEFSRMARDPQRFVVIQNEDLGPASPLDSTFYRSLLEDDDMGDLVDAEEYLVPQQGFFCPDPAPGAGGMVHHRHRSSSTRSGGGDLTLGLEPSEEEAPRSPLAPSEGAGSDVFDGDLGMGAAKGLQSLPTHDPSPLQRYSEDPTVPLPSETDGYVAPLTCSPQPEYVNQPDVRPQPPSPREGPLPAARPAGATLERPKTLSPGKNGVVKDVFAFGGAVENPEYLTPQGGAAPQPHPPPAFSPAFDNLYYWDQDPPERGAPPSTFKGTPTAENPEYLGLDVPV

Row | IC50 [3] [µM] | IC50 [16] [µM] | SMILES | IC50 (A-431) [µM] | IC50 (MDA-MB-361 [1]) [µM] | IC50 (SK-BR-3) [µM] | IC50 (NCI-H1975 [15]) [µM] | also measured
1 |  |  | CCOC(=O)Nc1ccc(-c2cc3c(Nc4ccc(Oc5cccc(C(F)(F)F)c5)c(Cl)c4)ncnc3s2)cc1 | 17 | > 20 |  |  | 
2 | 1.2 | 0.0917 | O=C(NCCN1CCOCC1)Nc1ccc(-c2cc3c(Nc4ccc(Oc5cccc(C(F)(F)F)c5)c(Cl)c4)ncnc3s2)cc1 | 1.45 | 3.5 | 4.83 | 4.2 | inhibition [2]: Active; inhibition [4]: Active; inhibition [5]: Dose-dependent effect; inhibition [6]: Active; inhibition [7]: Dose-dependent effect; inhibition [8]: Active; Activity (NCI-H1975 [9]): Active; inhibition [10]: Dose-dependent effect; inhibition [11]: Dose-dependent effect; Activity (MDA-MB-361 [12]): Dose-dependent effect; inhibition [13]: Active; inhibition [14]: Active; Activity (NCI-H1975 [17]): Active; inhibition [18]: Active
3 |  |  | O=[N+]([O-])c1ccc(-c2cc3c(Nc4ccc5c(cnn5Cc5ccccc5)c4)ncnc3s2)cc1 | > 20 | > 20 |  |  | 
4 |  |  | O=[N+]([O-])c1ccc(-c2cc3c(Nc4ccc(Oc5cccc(C(F)(F)F)c5)c(Cl)c4)ncnc3s2)cc1 | 1.72 | 3.65 |  |  | 
5 |  |  | Nc1ccc(-c2cc3c(NCc4ccccc4)ncnc3s2)cc1 | > 20 | > 20 |  |  | 
6 |  |  | O=[N+]([O-])c1ccc(-c2cc3c(NCc4ccccc4)ncnc3s2)cc1 | 4.87 | > 20 |  |  | 
7 |  |  | O=C(O)/C=C\C(=O)Nc1ccc(-c2cc3c(Nc4ccc(Oc5cccc(C(F)(F)F)c5)c(Cl)c4)ncnc3s2)cc1 | > 20 | > 20 |  |  | 
8 | 1.5 | 0.0214 | Nc1ccc(-c2cc3c(Nc4ccc(Oc5cccc(C(F)(F)F)c5)c(Cl)c4)ncnc3s2)cc1 | 11.4 | 5.85 | 6 | 13.9 | inhibition [19]: Active; inhibition [10]: Dose-dependent effect; inhibition [20]: Active; inhibition [21]: Active
9 |  |  | CS(=O)(=O)CCNCc1ccc(-c2ccc3ncnc(Nc4ccc(OCc5cccc(F)c5)c(Cl)c4)c3c2)o1 | 1.69 | 13.7 | 0.17 | 11.5 | 
10 | 0.879 | 0.0477 | CC(=O)Nc1ccc(-c2cc3c(Nc4ccc(Oc5cccc(C(F)(F)F)c5)c(Cl)c4)ncnc3s2)cc1 | 10.5 | 10.5 | 4.7 | 12.7 | inhibition [22]: Active; inhibition [23]: Active; inhibition [24]: Active
11 | 19.2 |  | CS(=O)(=O)Nc1ccc(-c2cc3c(Nc4ccc(Oc5cccc(C(F)(F)F)c5)c(Cl)c4)ncnc3s2)cc1 | 5.25 | 9.86 |  |  | 
12 |  |  | CC(C)/C=C/C(=O)Nc1ccc(-c2cc3c(Nc4ccc(Oc5cccc(C(F)(F)F)c5)c(Cl)c4)ncnc3s2)cc1 | 0.23 | > 20 |  |  | 
13 | 37.1 | 0.112 | O=C(Nc1ccc(-c2cc3c(Nc4ccc(Oc5cccc(C(F)(F)F)c5)c(Cl)c4)ncnc3s2)cc1)NC1CC1 | 2.34 | 3.83 |  |  | 

— ChEMBL document CHEMBL4270530, “Surmounting the resistance against EGFR inhibitors through the development of thieno[2,3-d]pyrimidine-based dual EGFR/HER2 inhibitors” (Eur J Med Chem, 2018)
